Results as given in ChEMBL document CHEMBL4304819, “Natural product pectolinarigenin exhibits potent anti-metastatic activity in colorectal carcinoma cells in vitro and in vivo” (2019).
Active and inactive are the calls of the source. No cut-off for these calls is given here.

Assays:
CT26 [1] = assay: Antiproliferative activity against mouse CT26 cells assessed as inhibition of cell viability up to 40 uM by MTT assay; assay type: functional, cell-based; details: TDE = time-dependent effect
Summary of the method: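 Exponentially growing cells (2–6 × 10^3 per well) seeded in 96-well plates for 24 h, then exposed to 0, 2.5, 5, 10, 20, 40 µM for 24, 48 and 72 h. MTT (5 mg/mL stock) added 2–4 h at 37 °C; formazan dissolved in DMSO, absorbance at 570 nm. Three independent experiments.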

SW48 [2] = assay: Anticlonogenic activity against human SW48 cells assessed as reduction in colony formation up to 40 uM incubated for 24 hrs supplemented with fresh medium containing compound every 3 days for 12 days by crystal violet staining-based microscopic analysis; assay type: functional, cell-based
Summary of the method: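 Cells seeded at 400–800 per well in 6-well plates; after 24 h, treated with 0–40 μM in fresh medium (with or without compound) replaced every three days for 12 days. Colonies fixed in methanol, stained with 0.5% crystal violet for 15 min and counted by microscope; reported as surviving colonies, mean ± SD of three experiments.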

SW48 [3] = assay: Inhibition of colony formation in human SW48 cells assessed as reduction in number of colonies up to 40 uM incubated for 24 hrs supplemented with fresh medium containing compound every 3 days for 12 days by crystal violet staining-based microscopic analysis; assay type: functional, cell-based
Summary of the method: (§1)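 400–800 cells per well seeded in 6-well plates; after 24 h, PEC (0–40 μM) added. Medium with or without compound replaced every three days for 12 days. Colonies washed in cold PBS, fixed in methanol, stained 15 min with 0.5% crystal violet and counted under a microscope. Mean ± SD of three experiments.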

SW48 [4] = assay: Inhibition of colony formation in human SW48 cells assessed as reduction in size of colonies up to 40 uM incubated for 24 hrs supplemented with fresh medium containing compound every 3 days for 12 days by crystal violet staining-based microscopic analysis; assay type: functional, cell-based; summary of the method: as §1
CT26 [5] = assay: Induction of apoptosis in mouse CT26 cells assessed as viable cells at 40 uM after 48 hrs by Annexin V-FITC/propidium iodide staining-based flow cytometric analysis (reference value: 88.9 %); assay type: functional; details: CT26, 48 h, read-out: Activity
Summary of the method: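 CT26 cells seeded at 1–2 × 10^5 per well in six-well plates for 24 h, then exposed to PEC (0–40 μM) for 24 or 48 h. Cells harvested, washed twice in cold PBS, stained with Annexin V-FITC/PI and read by flow cytometry. Early apoptotic = Annexin V+ only; late apoptotic = Annexin V+/PI+. Mean ± SD of three experiments.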

CT26 [6] = assay: Induction of apoptosis in mouse CT26 cells assessed as increase in cleaved caspase-3 expression after 48 hrs by Western blot analysis; assay type: functional, cell-based
Summary of the method: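 CT26 cells exposed 48 h to PEC at 0, 10, 20 and 40 μM, washed twice in cold PBS, lysed in RIPA. Protein measured by Lowry and equalized, run on SDS-PAGE, blotted to PVDF. Blocked 1 h at 37 °C, primary antibodies (Bax, Bcl-2, pro-caspase-3, cleaved caspase-3) overnight at 4 °C, secondary 1 h, ECL detection, densitometry.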

HCT-116 [7] = assay: Induction of apoptosis in human HCT116 cells assessed increase in Bax/Bcl2 protein ratio up to 40 uM after 48 hrs by Western blot analysis; assay type: functional, cell-based
Summary of the method: (§2)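 Cells treated 48 h at 0, 10, 20 and 40 μM, washed in cold PBS, lysed in RIPA; protein equalized by Lowry assay, resolved by SDS-PAGE, transferred to PVDF, blocked 1 h at 37 °C, primary antibody overnight at 4 °C, secondary 1 h, ECL detection, densitometry. β-actin loading control.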

HCT-116 [8] = assay: Antimetastatic activity against human HCT116 assessed as inhibition of MMP-9 expression after 48 hrs by Western blot analysis; assay type: functional, cell-based; summary of the method: as §2
CT26 [9] = assay: Antimetastatic activity against mouse CT26 cells allografted in Balb/c mouse assessed as decrease in CD11b-positive/Gr1-positive myeloid cells level in tumour at 25 mg/kg, ip administered daily for 14 days starting from 6 days post implantation flow cytometric analysis (reference value: 10 %); assay type: functional; parameters: scale not given: the % may be the effect or the level left
CT26 [10] = assay: Antimetastatic activity against mouse CT26 cells allografted in Balb/c mouse assessed as increase in infiltration of CD8+ T cells in blood at 25 mg/kg, ip administered daily for 14 days starting from 6 days post implantation flow cytometric analysis (reference value: 1.35 %); assay type: functional
CT26 [11] = assay: Antimetastatic activity against mouse CT26 cells allografted in Balb/c mouse assessed as increase in infiltration of CD8+ T cells in blood at 50 mg/kg, ip administered daily for 14 days starting from 6 days post implantation flow cytometric analysis (reference value: 1.35 %); assay type: functional

For `COc1ccc(-c2cc(=O)c3c(O)c(OC)c(O)cc3o2)cc1` [PECTOLINARIGENIN], the inhibition (CT26 [1]) was “Tde”, the inhibition (SW48 [2]) was “Active” and the inhibition (SW48 [3]) was “Active”. The inhibition (SW48 [4]) was “Active”, the viability at 40 µM (CT26 [5]) was 67.3% and the Activity (CT26 [6]) was “Dose-dependent effect”. The Activity (HCT-116 [7]) was “Active”, the inhibition (HCT-116 [8]) was “Dose-dependent effect” and the Activity (CT26 [9]) was 7.4%. For the same compound, the Activity (CT26 [10]) was 2.59% and the Activity (CT26 [11]) was 4.17%.
